In ChEMBL document CHEMBL4689842, “EUbOPEN Chemogenomics Library wave 1” (2021):

Tested on: Fibroblast
Experiment: Multiplex assay against human fibroblast
Format: toxicity, cell-based
Method in brief: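 Compound was added to live cells that had been stained at seeding with Hoechst33342, BioTracker Green Microtubule Cytoskeleton Dye, MitoTracker Red and Annexin V Alexa Fluor 680, and imaging followed on a CQ1 microscope at 37°C and 5% CO2. CellPathfinder machine-learning gating divided cells into Hoechst high-intensity objects or normal cells, normal cells into healthy, pyknosed or fragmented nuclei, and pyknosed cells into mitotic or apoptotic. Tubulin, mitochondrial-mass and membrane-permeability phenotypes are per cents of healthy-nucleus cells.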

[1] = 12 h, 1 µM, compound concentration 1 uM, replicate 1
[2] = 12 h, 1 µM, compound concentration 1 uM, replicate 2
[3] = 12 h, 10 µM, compound concentration 10 uM, replicate 1
[4] = 12 h, 10 µM, compound concentration 10 uM, replicate 2
[5] = 24 h, 1 µM, compound concentration 1 uM, replicate 1
[6] = 24 h, 1 µM, compound concentration 1 uM, replicate 2
[7] = 24 h, 10 µM, compound concentration 10 uM, replicate 1
[8] = 24 h, 10 µM, compound concentration 10 uM, replicate 2
[9] = 48 h, 1 µM, compound concentration 1 uM, replicate 1
[10] = 48 h, 1 µM, compound concentration 1 uM, replicate 2
[11] = 48 h, 10 µM, compound concentration 10 uM, replicate 1
[12] = 48 h, 10 µM, compound concentration 10 uM, replicate 2

## Cc1csc2c(N[C@@H](C)CN3CCN(S(=O)(=O)c4ccc(Cl)c(Cl)c4)CC3)ncnc12
[1]
  Population Apoptotic (%): 56%
  Population Fragmented Nuclei (%): 22%
  Population Healthy Nuclei (%): 46%
  Population Hoechst High Intensity Objects (%): 5%
  Population Membrane Permeable-Phenotype (%): 33%
  Population Mitochondria Different-Phenotype (%): 21%
  Population Mitotic Cells (%): 43%
  Population Normal (%): 94%
  Population Pyknosed Nuclei (%): 31%
  Population Tubulin-Different-Phenotype (%): 87%
  Total Cell Count: 149
[2]
  Population Apoptotic (%): 16%
  Population Fragmented Nuclei (%): 5%
  Population Healthy Nuclei (%): 84%
  Population Membrane Permeable-Phenotype (%): 6%
  Population Mitochondria Different-Phenotype (%): 33%
  Population Mitotic Cells (%): 83%
  Population Normal (%): 95%
  Population Pyknosed Nuclei (%): 10%
  Population Tubulin-Different-Phenotype (%): 47%
  Total Cell Count: 48
[3]
  Population Apoptotic (%): 52%
  Population Fragmented Nuclei (%): 32%
  Population Healthy Nuclei (%): 29%
  Population Hoechst High Intensity Objects (%): 21%
  Population Membrane Permeable-Phenotype (%): 23%
  Population Mitochondria Different-Phenotype (%): 42%
  Population Mitotic Cells (%): 47%
  Population Normal (%): 78%
  Population Pyknosed Nuclei (%): 38%
  Population Tubulin-Different-Phenotype (%): 92%
  Total Cell Count: 113
[4]
  Population Apoptotic (%): 75%
  Population Fragmented Nuclei (%): 12%
  Population Healthy Nuclei (%): 67%
  Population Hoechst High Intensity Objects (%): 4%
  Population Membrane Permeable-Phenotype (%): 56%
  Population Mitochondria Different-Phenotype (%): 98%
  Population Mitotic Cells (%): 25%
  Population Normal (%): 95%
  Population Pyknosed Nuclei (%): 19%
  Population Tubulin-Different-Phenotype (%): 98%
  Total Cell Count: 60
[5]
  Population Apoptotic (%): 59%
  Population Fragmented Nuclei (%): 26%
  Population Healthy Nuclei (%): 44%
  Population Hoechst High Intensity Objects (%): 8%
  Population Membrane Permeable-Phenotype (%): 19%
  Population Mitochondria Different-Phenotype (%): 33%
  Population Mitotic Cells (%): 40%
  Population Normal (%): 91%
  Population Pyknosed Nuclei (%): 29%
  Population Tubulin-Different-Phenotype (%): 90%
  Total Cell Count: 156
[6]
  Population Apoptotic (%): 60%
  Population Fragmented Nuclei (%): 11%
  Population Healthy Nuclei (%): 73%
  Population Hoechst High Intensity Objects (%): 4%
  Population Membrane Permeable-Phenotype (%): 11%
  Population Mitochondria Different-Phenotype (%): 25%
  Population Normal (%): 95%
  Population Pyknosed Nuclei (%): 14%
  Population Tubulin-Different-Phenotype (%): 23%
  Total Cell Count: 64
[7]
  Population Apoptotic (%): 67%
  Population Fragmented Nuclei (%): 36%
  Population Healthy Nuclei (%): 24%
  Population Hoechst High Intensity Objects (%): 23%
  Population Membrane Permeable-Phenotype (%): 19%
  Population Mitochondria Different-Phenotype (%): 71%
  Population Mitotic Cells (%): 32%
  Population Normal (%): 76%
  Population Pyknosed Nuclei (%): 39%
  Population Tubulin-Different-Phenotype (%): 80%
  Total Cell Count: 113
[8]
  Population Apoptotic (%): 80%
  Population Fragmented Nuclei (%): 15%
  Population Healthy Nuclei (%): 57%
  Population Hoechst High Intensity Objects (%): 4%
  Population Membrane Permeable-Phenotype (%): 80%
  Population Mitochondria Different-Phenotype (%): 97%
  Population Mitotic Cells (%): 19%
  Population Normal (%): 95%
  Population Pyknosed Nuclei (%): 26%
  Population Tubulin-Different-Phenotype (%): 97%
  Total Cell Count: 72
[9]
  Population Apoptotic (%): 67%
  Population Fragmented Nuclei (%): 22%
  Population Healthy Nuclei (%): 53%
  Population Hoechst High Intensity Objects (%): 9%
  Population Membrane Permeable-Phenotype (%): 33%
  Population Mitochondria Different-Phenotype (%): 17%
  Population Mitotic Cells (%): 32%
  Population Normal (%): 90%
  Population Pyknosed Nuclei (%): 24%
  Population Tubulin-Different-Phenotype (%): 96%
  Total Cell Count: 155
[10]
  Population Apoptotic (%): 100%
  Population Fragmented Nuclei (%): 31%
  Population Healthy Nuclei (%): 67%
  Population Hoechst High Intensity Objects (%): 8%
  Population Membrane Permeable-Phenotype (%): 9%
  Population Mitochondria Different-Phenotype (%): 7%
  Population Mitotic Cells (%): 0%
  Population Normal (%): 91%
  Population Pyknosed Nuclei (%): 0%
  Population Tubulin-Different-Phenotype (%): 93%
  Total Cell Count: 123
[11]
  Population Apoptotic (%): 100%
  Population Fragmented Nuclei (%): 33%
  Population Healthy Nuclei (%): 37%
  Population Hoechst High Intensity Objects (%): 40%
  Population Membrane Permeable-Phenotype (%): 21%
  Population Mitochondria Different-Phenotype (%): 56%
  Population Mitotic Cells (%): 0%
  Population Normal (%): 59%
  Population Pyknosed Nuclei (%): 29%
  Population Tubulin-Different-Phenotype (%): 82%
  Total Cell Count: 104
[12]
  Population Apoptotic (%): 57%
  Population Fragmented Nuclei (%): 44%
  Population Healthy Nuclei (%): 47%
  Population Hoechst High Intensity Objects (%): 25%
  Population Membrane Permeable-Phenotype (%): 2%
  Population Mitochondria Different-Phenotype (%): 79%
  Population Mitotic Cells (%): 42%
  Population Normal (%): 75%
  Population Pyknosed Nuclei (%): 7%
  Population Tubulin-Different-Phenotype (%): 95%
  Total Cell Count: 120
